Consider eight compounds from ChEMBL document CHEMBL1148554, “Hydroxylated analogues of the orally active broad spectrum antifungal, Sch 51048 (1), and the discovery of posaconazole [Sch 56592; 2 or (S,S)-5]” (2006).

In test [1] the test system is Candida albicans. Kind of test: Antifungal activity against Candida albicans. It counts as functional. In short, it runs like this: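 Geometric mean MIC across 26–30 C. albicans strains.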
Test [2] relates to Aspergillus. Put plainly: Antifungal activity against Aspergillus species. The format is functional. In short, it runs like this: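 Geometric mean MIC across 37 Aspergillus strains: 17 A. fumigatus, 11 A. flavus, 5 A. niger and 4 A. terreus.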

As a reminder, the MIC is the lowest concentration that inhibits growth of the organism. A lower MIC goes with a more susceptible organism.

Molecules are shown by their SMILES. In brackets after ≈: the same amount, converted by molar mass.

Consider `C[C@H]([C@@H](C)O)n1ncn(-c2ccc(N3CCN(c4ccc(OC[C@@H]5CO[C@@](Cn6cncn6)(c6ccc(F)cc6F)C5)cc4)CC3)cc2)c1=O`, for which the minimum inhibitory concentration (MIC) in test [1] is less than 0.006 µg/mL; in test [2] it was 0.09 µg/mL (≈ 0.131 µM).
In the same order, the values of `CC[C@H]([C@@H](C)O)n1ncn(-c2ccc(N3CCN(c4ccc(OC[C@@H]5CO[C@@](Cn6cncn6)(c6ccc(F)cc6F)C5)cc4)CC3)cc2)c1=O` are 0.014 µg/mL (≈ 0.02 µM) and less than 0.077 µg/mL.
For `C[C@H](O)[C@@H](C)n1ncn(-c2ccc(N3CCN(c4ccc(OC[C@@H]5CO[C@@](Cn6cncn6)(c6ccc(F)cc6F)C5)cc4)CC3)cc2)c1=O`, in that order: 0.03 µg/mL (≈ 0.0437 µM) and 0.08 µg/mL (≈ 0.116 µM).
For `CC[C@H]([C@H](C)O)n1ncn(-c2ccc(N3CCN(c4ccc(OC[C@@H]5CO[C@@](Cn6cncn6)(c6ccc(F)cc6F)C5)cc4)CC3)cc2)c1=O`, in that order: 0.022 µg/mL (≈ 0.0314 µM) and less than 0.09 µg/mL.
As for `C[C@@H](O)[C@H](C)n1ncn(-c2ccc(N3CCN(c4ccc(OC[C@@H]5CO[C@@](Cn6cncn6)(c6ccc(F)cc6F)C5)cc4)CC3)cc2)c1=O`, the values for the minimum inhibitory concentration (MIC) in test [1] and in test [2] were less than 0.007 µg/mL and less than 0.05 µg/mL, respectively.
For `C[C@H](O)[C@H](C)n1ncn(-c2ccc(N3CCN(c4ccc(OC[C@@H]5CO[C@@](Cn6cncn6)(c6ccc(F)cc6F)C5)cc4)CC3)cc2)c1=O`, in that order: 0.02 µg/mL (≈ 0.0291 µM) and 0.06 µg/mL (≈ 0.0874 µM).
As to `CC[C@@H]([C@@H](C)O)n1ncn(-c2ccc(N3CCN(c4ccc(OC[C@@H]5CO[C@@](Cn6cncn6)(c6ccc(F)cc6F)C5)cc4)CC3)cc2)c1=O` (mixture of isomers), the figures for the minimal inhibitory concentration (MIC) in test [1] and in test [2] were 0.019 µg/mL and less than 0.086 µg/mL, respectively.
In the same order, the values of `CC[C@@H]([C@H](C)O)n1ncn(-c2ccc(N3CCN(c4ccc(OC[C@@H]5CO[C@@](Cn6cncn6)(c6ccc(F)cc6F)C5)cc4)CC3)cc2)c1=O` [POSACONAZOLE] are 0.018 µg/mL (≈ 0.0257 µM) and less than 0.048 µg/mL.
